# Calb biofilm kill: mixtures killing C. albicans biofilm; C. albicans biofilm persisters + clotrimazole, fluorescence viability; primary screen in compound mixtures of four per well; inhibition, % at 7.6 µM; 0.02% of 120,000 active;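 active = inhibition above 30.3% in the primary screen of four-compound pools, then above 30% when the compound was retested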;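 also: compounds exposed to preformed 24 h biofilms for 48 h; 0% = untreated biofilm control and 100% = clotrimazole plus chlorhexidine kill blank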
#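 Incubation: 24 h biofilm formation, then 48 h compound exposure, 37 °C | Material: C. albicans biofilms | Buffer or medium: RPMI/MOPS medium, pH 7.0 | Measured by: 2-h Alamar Blue fluorescence, 535/590 nm excitation/emission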
# 14-3-3 Bad PPI: disrupts binding of bovine 14-3-3 zeta to phospho-Bad peptide | 0.71% of 220,000 active | TR-FRET 14-3-3zeta/Dy647-pBad peptide displacement, 1 h | inhibition, % at 21.7 µM | AID 781 | P63103;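 active = inhibition above about 70%, limit read from the data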;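 also: 0% = full 14-3-3 plus peptide FRET controls and 100% = background without 14-3-3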
# Target sequence (P63103 whole entry, looked up): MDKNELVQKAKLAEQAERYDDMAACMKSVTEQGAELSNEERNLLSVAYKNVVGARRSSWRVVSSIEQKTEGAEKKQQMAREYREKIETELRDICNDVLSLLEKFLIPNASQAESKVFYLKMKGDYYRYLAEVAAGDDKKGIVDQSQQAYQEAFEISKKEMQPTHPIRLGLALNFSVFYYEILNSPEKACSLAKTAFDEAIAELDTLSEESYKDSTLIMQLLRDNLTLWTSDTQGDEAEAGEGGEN
# Mcl1-Bid inh: Mcl-1/Bid interaction inhibition. inhibition, % at 21.7 µM. AID 1021. 0.97% of 220,000 active. Q07820. TR-FRET Mcl-1/Bid-Dy647 peptide binding, 1536-well;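 active = compounds that cut the binding signal by more than half at the single screening dose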;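 also: His-tagged Mcl-1 with europium anti-His antibody binding Bid BH3 peptide; 0% = Mcl-1 plus peptide wells and 100% = peptide-only wells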
# Target sequence (Q07820 whole entry, looked up): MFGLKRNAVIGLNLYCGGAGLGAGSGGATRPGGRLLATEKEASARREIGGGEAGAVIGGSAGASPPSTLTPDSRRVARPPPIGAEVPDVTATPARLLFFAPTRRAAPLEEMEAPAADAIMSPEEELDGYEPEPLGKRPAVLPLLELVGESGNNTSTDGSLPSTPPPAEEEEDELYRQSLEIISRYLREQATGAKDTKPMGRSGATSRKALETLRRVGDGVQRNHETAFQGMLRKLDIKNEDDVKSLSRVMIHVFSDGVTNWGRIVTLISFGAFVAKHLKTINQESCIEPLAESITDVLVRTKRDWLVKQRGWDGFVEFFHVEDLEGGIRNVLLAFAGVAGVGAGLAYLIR
# Mcl1-Noxa inh: disrupts binding of human Mcl-1 to Noxa peptide. Q07820. TR-FRET Mcl-1/Noxa peptide binding, 2 h. 1.5% of 220,000 active. inhibition, % at 21.7 µM;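 active = compounds that cut the protein-peptide binding signal by more than 50% relative to plate controls in a single-dose test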;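 also: His-tagged Mcl-1 with rhodamine Noxa BH3 peptide and terbium anti-His antibody; 0% = Mcl-1 plus Noxa peptide wells and 100% = peptide-only wells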
# Hck Nef HTS: human Hck-Nef kinase inhibition; P08631; Recombinant Hck-YEEI plus Nef, Z-Lyte FRET kinase assay; inhibition, % at 20 µM; 0.68% of 220,000 active; AID 463187;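 active = Hck-Nef kinase inhibition above about 50%, limit read from the data; inactive = inhibition below that limit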;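 also: 0% = DMSO with Hck plus Nef and 100% = Hck alone without Nef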
# Bim-Mcl-1: human Bim-Mcl-1 interaction inhibition; Q07820; Bead-based flow cytometry, Bim peptide-Mcl-1 binding; inhibition, % at 10 µM; 0.1% of 190,000 active; AID 1009; in the data active = inhibition above about 40%;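 also: 0% = no compound tracer wells and 100% = peptide blocker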
# An asterisk follows results filed as active; . = not tested or not shown. The list is not random: actives were taken first. Their share in the collection is about 3.2%.
SMILES,Calb biofilm kill,14-3-3 Bad PPI,Mcl1-Bid inh,Mcl1-Noxa inh,Hck Nef HTS,Bim-Mcl-1
COc1ccc(C2(C(=O)Nc3ccc(C(=O)O)cc3)CCOCC2)cc1,.,-13,59*,-5,4,0
CC1Cc2nc(SCC(=O)NCc3ccco3)n(Cc3ccccc3)c(=O)c2S1 (stereo not drawn),.,8,-16,12,-3,1
CCOC(=O)c1sc2nc3c(SCC(=O)O)cc(C(=O)c4ccccc4O)cn3c(=O)c2c1C,18,56,-17,66*,-7,0
O=C1c2cccc3cccc(c23)C(=O)N1/N=C/c1ccc(O)cc1O,22,15,28,60*,3,-3
COc1ccc(S(=O)(=O)N(Cc2ccccc2)Cc2nc3ccccc3c(=O)[nH]2)cc1,.,7,2,30,0,-1
CSc1c(CC(=O)Nc2ccccc2Cl)n(Cc2ccccc2)c2ccccc12,.,12,-22,.,-2,-2
Cc1ccc2nc(-c3ccc(NC(=O)CNC4CC4)cc3)sc2c1,15,80*,27,45,18,-2
Cc1ccc(-c2csc(Nc3ccc(S(N)(=O)=O)cc3)n2)o1,21,-5,-43,64*,15,6
CC(=O)c1ccc(NC(=S)NCCc2cccc(Cl)c2)cc1,12,-1,-41,10,0,-2
CC(C)(C)NC(=O)COC(=O)c1ccccc1C(=O)c1ccccc1,-12,7,7,23,-21,2
CCn1nc(C)c(CNC(=O)CC2C(=O)NCCN2CC(C)C)c1C (stereo not drawn),9,1,-1,-9,-11,0
CCCNC(=O)c1cc2c3ccccc3n(C)c2s1,.,19,-14,-6,0,0
COc1cc(/C=N/Nc2nc(C)nc3c2cnn3-c2ccccc2)ccc1O,2,10,27,74*,13,7
COCc1cc(=O)[nH]c(-c2ccccc2OC(F)(F)F)n1,15,-15,-9,2,1,.
Cn1cnc(S(=O)(=O)Nc2ccc(OC(F)F)cc2)c1,16,3,7,-7,7,.
CCCC1=NN2C(=N)/C(=C\c3cc(C)n(Cc4ccccc4)c3C)C(=O)N=C2S1,18,-3,-16,-1,-6,.
COc1ccc(N2CCN(c3n[nH]c(N)n3)CC2)cc1,13,-13,-40,7,-3,2
O=c1n(S(=O)(=O)c2cccc3cccnc23)c2ccccc2n1S(=O)(=O)c1cccc2cccnc12,.,8,91*,10,0,-6
CCOc1cc(/C=C(\C#N)c2[nH]nc(N)c2C#N)ccc1O,.,-14,-56,78*,12,16
CC1(C)Cc2c(c(-c3ccco3)nc3sc4c(NCCN5CCOCC5)ncnc4c23)CO1,15,-13,-6,63*,2,-2
Oc1ccc(-c2nc3ccccc3s2)c(O)c1,17,8,4,37,163*,.
Cn1cc(C(=O)NCc2cccs2)c(=O)c2cc(S(=O)(=O)N3CCCC3)ccc21,9,9,5,-9,1,-5
CC(C)(CO)NCc1ccc(Br)cc1,16,-7,-22,18,3,0
CCc1ccc2nc3nc(C)cc(C)c3c(N)c2c1,.,-8,-32,24,21,6
CCOC(=O)Cc1csc(NC(=O)c2sc3nc4ccc(CC)cc4cc3c2N)n1,.,65,91*,89*,7,5
SMILES,Calb biofilm kill,14-3-3 Bad PPI,Mcl1-Bid inh,Mcl1-Noxa inh,Hck Nef HTS,Bim-Mcl-1
CCOC(=O)CC1=C(C(=O)OCC)C(c2ccc(C)o2)C(C#N)=C(N)O1 (stereo not drawn),.,-12,-45,13,1,-1
CCN(CC)c1ccc2cc(C(N)=O)c(=O)oc2c1,14,-2,-8,0,123*,-4
COc1cc(C(=O)Nc2ccc3c(c2)C(=O)c2ccccc2C3=O)cc(OC)c1OC,16,62,77*,85*,3,-2
O=C1c2ccccc2C(=O)c2c([N+](=O)[O-])ccc(O)c21,19,7,-21,32,29,.
CSc1nsc(/C=C/Nc2ccc(O)cc2C)c1C#N,16,-12,-29,55*,21,-3
Cc1cc(C)cc(N(CC(=O)NC2CCC(C)CC2)S(=O)(=O)c2c(C)noc2C)c1 (stereo not drawn),.,8,89*,13,-5,-6
O=C(CSc1nc2ncc(Br)cc2[nH]1)c1cccc([N+](=O)[O-])c1,20,-10,-81,64*,2,-2
Cc1nc(-c2cccc(S(=O)(=O)N3CCCC(C)C3)c2)cs1 (stereo not drawn),.,80*,-8,9,0,0
CCCCCCc1cc2cc(S(=O)(=O)c3ccc(F)c(Cl)c3)c(=O)oc2cc1O,14,12,18,14,55*,4
CCN(CC)c1ccc2cc(C(N)=O)c(=N)oc2c1,18,-2,-20,-56,22,-5
O=c1c(Cc2ccccc2)c(O)ccn1Cc1ccco1,10,-10,-35,2,10,0
CC(C)n1cnc2cc(NCc3ccccc3O)ccc21,9,6,-181,-40,-5,.
O=C(/C=C/c1ccco1)NCC1OCCc2ccccc21 (stereo not drawn),15,32,-53,62*,45,.
O=C(c1ccccc1)c1coc2ccc(O)c(Cl)c12,.,92*,-19,13,1,0
CCN1CCN(Cc2ccc(NC(=O)c3ccc(C)c(NC(=O)c4nccn4C)c3)cc2C(F)(F)F)CC1,18,-3,-3,17,17,.
Cc1nc2nc(SCC(=O)c3cccc([N+](=O)[O-])c3)[nH]c2cc1Br,15,2,-30,7,2,-7
CCOC(=O)N1CCN(c2cc(NCCC(=O)O)c3c4c(onc24)-c2ccccc2C3=O)CC1,.,-11,-26,73*,6,27
CC(=O)Nc1cccc(NC(=O)CSc2nnnn2-c2ccc3c(c2)OCO3)c1,24,2,-40,2,27,.
O=C(N/N=C/c1ccc(O)c(O)c1)c1cccc(S(=O)(=O)N2CCCCC2)c1,11,-7,-21,56*,-4,0
CCCc1nc(-c2cc3ccccc3[nH]c2=O)no1,3,96*,-32,6,11,.
O=C1CC(c2ccccc2)Oc2cc(O)cc(O)c21 (stereo not drawn),20,-4,-59,8,34,.

# Compound activity from PubChem BioAssay.
